Results reported in ChEMBL document CHEMBL4004835, “Discovery of Novel Disruptor of Silencing Telomeric 1-Like (DOT1L) Inhibitors using a Target-Specific Scoring Function for the (S)-Adenosyl-l-methionine (SAM)-Dependent Methyltransferase Family” (J Med Chem, 2017).
The source made the active and inactive calls. The calls are words filed in the database; no cut-off is given here.

What was measured:
[1] = test system: MV4-11; assay: Induction of cell cycle arrest in human MV4-11 cells assessed as accumulation at S phase at 12.5 uM after 48 hrs by propidium iodide/RNase-staining based flow cytometric analysis (reference value: 24.40 %); format: functional
How it was run: (§1)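 MV4-11 cells (2 × 10^6) seeded in 12-well dishes, treated with different concentrations for 48 h, processed with a PI/RNase staining kit and analysed for cell-cycle distribution by FACSCalibur flow cytometry.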

[2] = target: Protein arginine N-methyltransferase 1 (Homo sapiens) (UniProt Q99873); assay: Inhibition of PRMT1 (unknown origin) preincubated for 15 mins followed by biotinylated H3R2 substrate/[…]SAM addition for 60 mins measured after further 60 mins by AlphaLISA assay
How it was run: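 Enzyme incubated 15 min at room temperature; biotinylated H3R2 peptide (50 nM final) and SAM (300 nM final) added; at 60 min acceptor beads (10 μg/mL final) stop the reaction; after 60 min, donor beads (10 μg/mL final) added, 30 min at room temperature in low light; alpha signal read.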

[3] = test system: MV4-11; assay: Induction of cell cycle arrest in human MV4-11 cells assessed as accumulation at G2 phase at 25 uM after 48 hrs by propidium iodide/RNase-staining based flow cytometric analysis (reference value: 7.44 %); format: functional; how it was run: as §1
[4] = test system: MV4-11; assay: Induction of apoptosis in human MV4-11 cells assessed as necrotic cells at 25 uM after 72 hrs by annexin V/FITC and propidium iodide staining-based flow cytometric analysis (reference value: 0.04 %); format: functional
[5] = target: T1, Histone-lysine N-methyltransferase, H3 lysine-79 specific (Homo sapiens, UniProt Q8TEK3); assay: Binding affinity to human N-terminal 6His-tagged DOT1L (1 to 416 residues) expressed in Escherichia coli BL21(DE3) after 150 secs by SPR-based binding assay
Target sequence in this assay (Q8TEK3 whole entry, the tested form may be a part): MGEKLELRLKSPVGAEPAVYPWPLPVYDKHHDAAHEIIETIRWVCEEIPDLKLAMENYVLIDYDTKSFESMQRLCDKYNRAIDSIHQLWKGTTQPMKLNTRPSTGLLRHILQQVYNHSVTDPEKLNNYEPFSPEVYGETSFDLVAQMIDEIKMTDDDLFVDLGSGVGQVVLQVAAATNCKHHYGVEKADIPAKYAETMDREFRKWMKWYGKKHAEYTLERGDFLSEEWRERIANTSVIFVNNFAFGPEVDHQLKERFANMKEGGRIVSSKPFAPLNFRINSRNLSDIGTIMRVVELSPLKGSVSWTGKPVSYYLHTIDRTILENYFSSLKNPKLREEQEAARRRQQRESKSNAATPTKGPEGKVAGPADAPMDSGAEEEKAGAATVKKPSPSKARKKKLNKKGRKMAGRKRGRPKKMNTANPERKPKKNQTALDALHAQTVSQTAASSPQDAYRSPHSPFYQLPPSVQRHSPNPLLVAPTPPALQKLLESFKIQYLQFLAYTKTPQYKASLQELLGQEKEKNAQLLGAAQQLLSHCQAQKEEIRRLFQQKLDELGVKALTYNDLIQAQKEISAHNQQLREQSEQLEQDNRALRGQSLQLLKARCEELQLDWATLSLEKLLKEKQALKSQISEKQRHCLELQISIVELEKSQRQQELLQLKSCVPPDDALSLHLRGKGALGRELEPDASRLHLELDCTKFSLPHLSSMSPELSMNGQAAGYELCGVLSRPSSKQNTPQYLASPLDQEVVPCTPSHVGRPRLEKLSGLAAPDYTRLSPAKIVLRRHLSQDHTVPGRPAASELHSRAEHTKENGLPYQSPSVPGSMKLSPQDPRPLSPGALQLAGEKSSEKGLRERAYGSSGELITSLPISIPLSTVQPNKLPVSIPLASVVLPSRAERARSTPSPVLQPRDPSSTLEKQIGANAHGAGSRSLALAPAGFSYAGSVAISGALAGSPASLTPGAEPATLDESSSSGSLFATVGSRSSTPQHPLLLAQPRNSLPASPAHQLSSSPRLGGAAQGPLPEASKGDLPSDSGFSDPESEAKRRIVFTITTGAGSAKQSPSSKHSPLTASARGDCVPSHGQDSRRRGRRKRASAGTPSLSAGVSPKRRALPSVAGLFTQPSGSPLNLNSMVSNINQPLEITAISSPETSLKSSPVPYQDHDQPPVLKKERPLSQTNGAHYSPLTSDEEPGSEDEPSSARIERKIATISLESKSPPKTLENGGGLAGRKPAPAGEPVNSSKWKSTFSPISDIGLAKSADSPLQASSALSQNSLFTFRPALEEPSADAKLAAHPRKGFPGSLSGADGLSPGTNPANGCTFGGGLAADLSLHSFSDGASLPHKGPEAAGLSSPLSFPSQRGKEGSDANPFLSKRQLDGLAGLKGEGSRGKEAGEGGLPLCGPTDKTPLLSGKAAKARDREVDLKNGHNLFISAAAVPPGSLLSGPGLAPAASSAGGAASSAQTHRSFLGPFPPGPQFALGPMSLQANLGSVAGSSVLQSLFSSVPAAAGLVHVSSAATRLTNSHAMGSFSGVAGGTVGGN

[6] = test system: MV4-11; assay: Induction of cell cycle arrest in human MV4-11 cells assessed as accumulation at G1 phase at 6.25 uM after 48 hrs by propidium iodide/RNase-staining based flow cytometric analysis (reference value: 68.16 %); format: functional; how it was run: as §1
[7] = target: T1, Histone-lysine N-methyltransferase, H3 lysine-79 specific; assay: Inhibition of N-terminal 6His-tagged human DOT1L (1 to 416 residues) expressed in Escherichia coli BL21(DE3) at 50 uM using histone H3 as substrate preincubated for 15 mins followed by SAM addition measured after 60 mins by AlphaLISA assay
How it was run: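 DOT1L (80 nM final) preincubated with compound 15 min at 25 °C; SAM 1 mM and oligonucleosomes 0.25 ng/μL added in 50 mM Tris-HCl pH 8.0, 150 mM NaCl, 3 mM MgCl2, 0.1% BSA, 60 min at 25 °C; stopped with high-salt buffer; H3K79me2 detected with anti-H3 acceptor beads, biotinylated antibody, then streptavidin donor beads.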
Target sequence in this assay (Q8TEK3 whole entry, looked up, the tested form may be a part): as the sequence (Q8TEK3 whole entry, the tested form may be a part) above

[8] = test system: MV4-11; assay: Induction of apoptosis in human MV4-11 cells assessed as early apoptotic cells at 12.5 uM after 72 hrs by annexin V/FITC and propidium iodide staining-based flow cytometric analysis (reference value: 5.66 %); format: functional
[9] = test system: MV4-11; assay: Induction of apoptosis in human MV4-11 cells assessed as late apoptotic cells at 6.25 uM after 72 hrs by annexin V/FITC and propidium iodide staining-based flow cytometric analysis (reference value: 4.02 %); format: functional
[10] = test system: MV4-11; assay: Induction of cell cycle arrest in human MV4-11 cells assessed as accumulation at S phase at 25 uM after 48 hrs by propidium iodide/RNase-staining based flow cytometric analysis (reference value: 24.40 %); format: functional; how it was run: as §1
[11] = target: T1, Histone-lysine N-methyltransferase, H3 lysine-79 specific; assay: Inhibition of N-terminal 6His-tagged human DOT1L (1 to 416 residues) expressed in Escherichia coli BL21(DE3) at 50 and 100 uM preincubated for 15 mins followed by [3H]-SAM addition measured after 120 mins by radioactive methylation assay
How it was run: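 DOT1L and compound preincubated 15 min at room temperature; oligonucleosome and 3H-SAM added; reaction 120 min at room temperature, stopped with cold SAM; transferred to 0.5% PEI-pretreated filter plate, washed 3× with water, read by liquid scintillation counting.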
Target sequence in this assay (Q8TEK3 whole entry, looked up, the tested form may be a part): as the sequence (Q8TEK3 whole entry, the tested form may be a part) above

[12] = test system: MV4-11; assay: Induction of apoptosis in human MV4-11 cells assessed as early apoptotic cells at 50 uM after 72 hrs by annexin V/FITC and propidium iodide staining-based flow cytometric analysis (reference value: 5.66 %); format: functional
[13] = test system: MV4-11; assay: Induction of cell cycle arrest in human MV4-11 cells assessed as accumulation at G2 phase at 6.25 uM after 48 hrs by propidium iodide/RNase-staining based flow cytometric analysis (reference value: 7.44 %); format: functional; how it was run: as §1
[14] = test system: MV4-11; assay: Induction of cell cycle arrest in human MV4-11 cells assessed as accumulation at G2 phase at 12.5 uM after 48 hrs by propidium iodide/RNase-staining based flow cytometric analysis (reference value: 7.44 %); format: functional; how it was run: as §1
[15] = target: Histone-lysine N-methyltransferase, H3 lysine-36 specific (Homo sapiens) (UniProt Q96L73); assay: Inhibition of NSD1 (unknown origin) at 50 and 100 uM preincubated for 15 mins followed by substrate and [3H]-SAM addition after 120 mins by MicroBeta counting
How it was run: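 In modified Tris buffer, enzyme incubated 15 min at room temperature, then substrate and [3H]SAM added; stopped at 120 min with cold SAM; transferred to a 0.5% PEI-pretreated GF/B plate, washed 3× with water, read by MicroBeta.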

[16] = test system: MV4-11; assay: Induction of apoptosis in human MV4-11 cells assessed as viable cells at 50 uM after 72 hrs by annexin V/FITC and propidium iodide staining-based flow cytometric analysis (reference value: 90.3 %); format: functional; conditions: MV4-11, 72 h, read-out: Activity
[17] = test system: K562; assay: Cytotoxicity against human K562 cells assessed as reduction in cell viability after 72 hrs by alamar blue assay; format: functional, cell-based; conditions: K562, 72 h
How it was run: (§2)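 Cells cultured in RPMI 1640 with 10% FBS and 1% penicillin/streptomycin, treated with a range of concentrations or equal DMSO, 37 °C, 5% CO2, 72 h. Viability read by alamar blue (ex 544/em 590 nm); percent proliferation and IC50 curve fitted.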

[18] = test system: MV4-11; assay: Induction of apoptosis in human MV4-11 cells assessed as viable cells at 25 uM after 72 hrs by annexin V/FITC and propidium iodide staining-based flow cytometric analysis (reference value: 90.3 %); format: functional; conditions: MV4-11, 72 h, read-out: Activity
[19] = test system: MV4-11; assay: Induction of apoptosis in human MV4-11 cells assessed as late apoptotic cells at 50 uM after 72 hrs by annexin V/FITC and propidium iodide staining-based flow cytometric analysis (reference value: 4.02 %); format: functional
[20] = target: DNA (cytosine-5)-methyltransferase 1 (Homo sapiens) (UniProt P26358); assay: Inhibition of DNMT1 (unknown origin) at 50 and 100 uM preincubated for 15 mins followed by poly(dI-DC) substrate and [3H]-SAM addition after 120 mins by liquid MicroBeta counting
How it was run: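 In modified Tris buffer, enzyme preincubated 15 min at room temperature; poly(dI-dC) substrate and [3H]SAM added; 120 min at 37 °C; reaction transferred to 0.5% PEI-pretreated filter plates, vacuumed, read by MicroBeta; SAH as positive control.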

[21] = test system: MV4-11; assay: Induction of cell cycle arrest in human MV4-11 cells assessed as accumulation at S phase at 6.25 uM after 48 hrs by propidium iodide/RNase-staining based flow cytometric analysis (reference value: 24.40 %); format: functional; how it was run: as §1
[22] = test system: Kasumi 1; assay: Cytotoxicity against human Kasumi-1 cells assessed as reduction in cell viability after 72 hrs by alamar blue assay; format: functional, cell-based; conditions: Kasumi 1, 72 h; how it was run: as §2

Chain of DNA (cytosine-5)-methyltransferase 1 (Homo sapiens) (P26358 whole entry): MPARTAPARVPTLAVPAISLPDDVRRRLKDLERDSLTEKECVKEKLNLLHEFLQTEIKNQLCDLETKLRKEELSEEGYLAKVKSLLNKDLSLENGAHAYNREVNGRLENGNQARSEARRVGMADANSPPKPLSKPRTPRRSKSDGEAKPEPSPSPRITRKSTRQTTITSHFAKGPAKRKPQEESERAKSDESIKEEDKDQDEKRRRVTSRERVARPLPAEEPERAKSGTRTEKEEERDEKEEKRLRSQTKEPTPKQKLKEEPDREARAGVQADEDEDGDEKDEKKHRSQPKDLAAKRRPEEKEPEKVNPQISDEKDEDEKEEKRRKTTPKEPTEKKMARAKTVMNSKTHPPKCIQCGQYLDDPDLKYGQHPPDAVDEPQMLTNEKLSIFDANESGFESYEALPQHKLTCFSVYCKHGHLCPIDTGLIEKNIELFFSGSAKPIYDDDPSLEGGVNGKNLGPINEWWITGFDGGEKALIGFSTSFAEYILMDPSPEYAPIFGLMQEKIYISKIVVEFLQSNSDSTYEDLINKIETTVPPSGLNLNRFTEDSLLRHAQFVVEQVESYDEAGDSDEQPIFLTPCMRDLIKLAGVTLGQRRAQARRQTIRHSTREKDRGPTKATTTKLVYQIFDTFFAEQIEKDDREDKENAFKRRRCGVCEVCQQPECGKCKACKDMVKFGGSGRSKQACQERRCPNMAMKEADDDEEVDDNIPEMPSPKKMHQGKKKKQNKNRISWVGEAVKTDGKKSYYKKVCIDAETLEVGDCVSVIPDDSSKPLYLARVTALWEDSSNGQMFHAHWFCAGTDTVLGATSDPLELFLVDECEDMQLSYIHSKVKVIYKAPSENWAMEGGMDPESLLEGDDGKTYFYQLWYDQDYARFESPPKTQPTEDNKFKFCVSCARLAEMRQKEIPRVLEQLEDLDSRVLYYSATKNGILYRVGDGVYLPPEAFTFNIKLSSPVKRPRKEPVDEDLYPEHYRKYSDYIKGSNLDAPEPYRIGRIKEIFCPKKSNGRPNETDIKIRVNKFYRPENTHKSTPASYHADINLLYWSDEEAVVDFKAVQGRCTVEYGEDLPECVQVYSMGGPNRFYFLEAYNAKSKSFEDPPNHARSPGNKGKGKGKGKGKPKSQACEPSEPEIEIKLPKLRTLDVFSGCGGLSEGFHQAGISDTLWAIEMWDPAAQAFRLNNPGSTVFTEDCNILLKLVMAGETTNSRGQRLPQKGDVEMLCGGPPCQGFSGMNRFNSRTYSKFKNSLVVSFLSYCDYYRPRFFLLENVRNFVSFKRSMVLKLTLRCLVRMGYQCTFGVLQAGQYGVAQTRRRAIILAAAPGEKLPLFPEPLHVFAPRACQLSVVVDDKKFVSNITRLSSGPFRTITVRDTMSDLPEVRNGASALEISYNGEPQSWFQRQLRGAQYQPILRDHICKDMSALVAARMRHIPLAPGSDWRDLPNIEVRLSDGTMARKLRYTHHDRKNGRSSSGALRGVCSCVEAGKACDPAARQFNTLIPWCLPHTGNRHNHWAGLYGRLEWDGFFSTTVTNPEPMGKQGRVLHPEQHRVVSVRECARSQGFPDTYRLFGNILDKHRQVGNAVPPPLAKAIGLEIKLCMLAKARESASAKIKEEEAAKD
Chain of Protein arginine N-methyltransferase 1 (Homo sapiens) (Q99873 whole entry, looked up): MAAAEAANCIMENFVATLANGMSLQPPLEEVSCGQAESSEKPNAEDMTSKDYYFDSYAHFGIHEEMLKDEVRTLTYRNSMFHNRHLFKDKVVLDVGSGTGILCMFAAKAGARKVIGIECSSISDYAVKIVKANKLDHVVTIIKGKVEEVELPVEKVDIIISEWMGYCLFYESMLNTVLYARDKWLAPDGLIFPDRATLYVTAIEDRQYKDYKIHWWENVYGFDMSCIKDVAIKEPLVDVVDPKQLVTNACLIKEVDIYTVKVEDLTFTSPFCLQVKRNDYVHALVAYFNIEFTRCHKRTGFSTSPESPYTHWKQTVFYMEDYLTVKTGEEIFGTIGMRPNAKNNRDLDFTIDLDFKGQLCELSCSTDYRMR

Compound: Fc1cccc(-c2nn3c(Cn4nnc5ccccc54)nnc3s2)c1
- Activity [1]: 25.38%
- inhibition [2]: < 40%
- Activity [3]: 0.99%
- Activity [4]: 1.6%
- Kd [5]: 17.3 µM
- Activity [6]: 67.64%
- inhibition [7]: > 40%
- Activity [8]: 50.1%
- Activity [9]: 25%
- Activity [10]: 15.82%
- inhibition [11]: Active
- Activity [12]: 55.2%
- Activity [13]: 5.8%
- Activity [14]: 4.35%
- inhibition [15]: < 40%
- viability at 50 µM [16]: 3.75%
- IC50 [17]: > 200 µM
- viability at 25 µM [18]: 6.76%
- Activity [19]: 40.8%
- inhibition [20]: < 40%
- Activity [21]: 26.56%
- IC50 [22]: > 200 µM
